Measured values published in ChEMBL document CHEMBL4689842, “EUbOPEN Chemogenomics Library wave 1” (2021).

Experiments:
Format in all cases: toxicity, cell-based
Fibroblast [1] = experiment: Incucyte cell viability with human fibroblast; details: 10 µM, compound concentration 10 uM; note: filed as whole numbers so only -1 and 0 and 1 occur
Fibroblast [2] = experiment: Multiplex assay against human fibroblast
In short: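 Compound was added to live cells that had been stained at seeding with Hoechst33342, BioTracker Green Microtubule Cytoskeleton Dye, MitoTracker Red and Annexin V Alexa Fluor 680, and imaging followed on a CQ1 microscope at 37°C and 5% CO2. CellPathfinder machine-learning gating divided cells into Hoechst high-intensity objects or normal cells, normal cells into healthy, pyknosed or fragmented nuclei, and pyknosed cells into mitotic or apoptotic. Tubulin, mitochondrial-mass and membrane-permeability phenotypes are per cents of healthy-nucleus cells.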

U2OS = experiment: Incucyte cell viability with U2OS; details: human, 10 µM, compound concentration 10 uM; note: filed as whole numbers so only -1 and 0 and 1 occur
[3] = 6 h, replicate number 1, timepoint 6 hours
[4] = 12 h, replicate number 1, timepoint 12 hours
[5] = 18 h, replicate number 1, timepoint 18 hours
[6] = 24 h, replicate number 1, timepoint 24 hours
[7] = 12 h, 1 µM, compound concentration 1 uM, replicate 1
[8] = 12 h, 1 µM, compound concentration 1 uM, replicate 2
[9] = 12 h, 10 µM, compound concentration 10 uM, replicate 1
[10] = 12 h, 10 µM, compound concentration 10 uM, replicate 2
[11] = 24 h, 1 µM, compound concentration 1 uM, replicate 1
[12] = 24 h, 1 µM, compound concentration 1 uM, replicate 2
[13] = 24 h, 10 µM, compound concentration 10 uM, replicate 1
[14] = 24 h, 10 µM, compound concentration 10 uM, replicate 2

CCOc1cc2ncc(C#N)c(Nc3ccc(OCc4cccc(F)c4)c(Cl)c3)c2cc1NC(=O)/C=C/CN(C)C [HKI-357]
Growth Rate (Fibroblast [1]; 0 h, replicate number 1, timepoint 0 hours): 0
Growth Rate (Fibroblast [1]; [3]): 0
Growth Rate (Fibroblast [1]; [4]): 0
Growth Rate (Fibroblast [1]; [5]): 0
Growth Rate (Fibroblast [1]; [6]): 0
Population Apoptotic (%) (Fibroblast [2]; [7]): 72%
Population Fragmented Nuclei (%) (Fibroblast [2]; [7]): 21%
Population Healthy Nuclei (%) (Fibroblast [2]; [7]): 60%
Population Hoechst High Intensity Objects (%) (Fibroblast [2]; [7]): 14%
Population Membrane Permeable-Phenotype (%) (Fibroblast [2]; [7]): 7%
Population Mitochondria Different-Phenotype (%) (Fibroblast [2]; [7]): 7%
Population Mitotic Cells (%) (Fibroblast [2]; [7]): 27%
Population Normal (%) (Fibroblast [2]; [7]): 85%
Population Pyknosed Nuclei (%) (Fibroblast [2]; [7]): 18%
Population Tubulin-Different-Phenotype (%) (Fibroblast [2]; [7]): 11%
Total Cell Count (Fibroblast [2]; [7]): 223
Population Apoptotic (%) (Fibroblast [2]; [8]): 33%
Population Fragmented Nuclei (%) (Fibroblast [2]; [8]): 60%
Population Healthy Nuclei (%) (Fibroblast [2]; [8]): 31%
Population Hoechst High Intensity Objects (%) (Fibroblast [2]; [8]): 34%
Population Membrane Permeable-Phenotype (%) (Fibroblast [2]; [8]): 4%
Population Mitochondria Different-Phenotype (%) (Fibroblast [2]; [8]): 9%
Population Mitotic Cells (%) (Fibroblast [2]; [8]): 66%
Population Normal (%) (Fibroblast [2]; [8]): 65%
Population Pyknosed Nuclei (%) (Fibroblast [2]; [8]): 8%
Population Tubulin-Different-Phenotype (%) (Fibroblast [2]; [8]): 13%
Total Cell Count (Fibroblast [2]; [8]): 107
Population Apoptotic (%) (Fibroblast [2]; [9]): 76%
Population Fragmented Nuclei (%) (Fibroblast [2]; [9]): 42%
Population Healthy Nuclei (%) (Fibroblast [2]; [9]): 37%
Population Hoechst High Intensity Objects (%) (Fibroblast [2]; [9]): 13%
Population Membrane Permeable-Phenotype (%) (Fibroblast [2]; [9]): 15%
Population Mitochondria Different-Phenotype (%) (Fibroblast [2]; [9]): 12%
Population Mitotic Cells (%) (Fibroblast [2]; [9]): 23%
Population Normal (%) (Fibroblast [2]; [9]): 86%
Population Pyknosed Nuclei (%) (Fibroblast [2]; [9]): 20%
Population Tubulin-Different-Phenotype (%) (Fibroblast [2]; [9]): 46%
Total Cell Count (Fibroblast [2]; [9]): 368
Population Apoptotic (%) (Fibroblast [2]; [10]): 37%
Population Fragmented Nuclei (%) (Fibroblast [2]; [10]): 61%
Population Healthy Nuclei (%) (Fibroblast [2]; [10]): 20%
Population Hoechst High Intensity Objects (%) (Fibroblast [2]; [10]): 46%
Population Mitochondria Different-Phenotype (%) (Fibroblast [2]; [10]): 26%
Population Mitotic Cells (%) (Fibroblast [2]; [10]): 62%
Population Normal (%) (Fibroblast [2]; [10]): 53%
Population Pyknosed Nuclei (%) (Fibroblast [2]; [10]): 17%
Population Tubulin-Different-Phenotype (%) (Fibroblast [2]; [10]): 78%
Total Cell Count (Fibroblast [2]; [10]): 170
Population Apoptotic (%) (Fibroblast [2]; [11]): 57%
Population Fragmented Nuclei (%) (Fibroblast [2]; [11]): 23%
Population Healthy Nuclei (%) (Fibroblast [2]; [11]): 57%
Population Hoechst High Intensity Objects (%) (Fibroblast [2]; [11]): 15%
Population Membrane Permeable-Phenotype (%) (Fibroblast [2]; [11]): 6%
Population Mitochondria Different-Phenotype (%) (Fibroblast [2]; [11]): 3%
Population Mitotic Cells (%) (Fibroblast [2]; [11]): 42%
Population Normal (%) (Fibroblast [2]; [11]): 84%
Population Pyknosed Nuclei (%) (Fibroblast [2]; [11]): 18%
Population Tubulin-Different-Phenotype (%) (Fibroblast [2]; [11]): 5%
Total Cell Count (Fibroblast [2]; [11]): 238
Population Apoptotic (%) (Fibroblast [2]; [12]): 60%
Population Fragmented Nuclei (%) (Fibroblast [2]; [12]): 59%
Population Healthy Nuclei (%) (Fibroblast [2]; [12]): 33%
Population Hoechst High Intensity Objects (%) (Fibroblast [2]; [12]): 31%
Population Membrane Permeable-Phenotype (%) (Fibroblast [2]; [12]): 13%
Population Mitochondria Different-Phenotype (%) (Fibroblast [2]; [12]): 4%
Population Mitotic Cells (%) (Fibroblast [2]; [12]): 40%
Population Normal (%) (Fibroblast [2]; [12]): 68%
Population Pyknosed Nuclei (%) (Fibroblast [2]; [12]): 7%
Population Tubulin-Different-Phenotype (%) (Fibroblast [2]; [12]): 18%
Total Cell Count (Fibroblast [2]; [12]): 97
Population Apoptotic (%) (Fibroblast [2]; [13]): 73%
Population Fragmented Nuclei (%) (Fibroblast [2]; [13]): 44%
Population Healthy Nuclei (%) (Fibroblast [2]; [13]): 42%
Population Hoechst High Intensity Objects (%) (Fibroblast [2]; [13]): 19%
Population Membrane Permeable-Phenotype (%) (Fibroblast [2]; [13]): 5%
Population Mitochondria Different-Phenotype (%) (Fibroblast [2]; [13]): 7%
Population Mitotic Cells (%) (Fibroblast [2]; [13]): 26%
Population Normal (%) (Fibroblast [2]; [13]): 80%
Population Pyknosed Nuclei (%) (Fibroblast [2]; [13]): 12%
Population Tubulin-Different-Phenotype (%) (Fibroblast [2]; [13]): 39%
Total Cell Count (Fibroblast [2]; [13]): 409
Population Apoptotic (%) (Fibroblast [2]; [14]): 63%
Population Fragmented Nuclei (%) (Fibroblast [2]; [14]): 69%
Population Healthy Nuclei (%) (Fibroblast [2]; [14]): 19%
Population Hoechst High Intensity Objects (%) (Fibroblast [2]; [14]): 45%
Population Membrane Permeable-Phenotype (%) (Fibroblast [2]; [14]): 4%
Population Mitochondria Different-Phenotype (%) (Fibroblast [2]; [14]): 23%
Population Mitotic Cells (%) (Fibroblast [2]; [14]): 36%
Population Normal (%) (Fibroblast [2]; [14]): 54%
Population Pyknosed Nuclei (%) (Fibroblast [2]; [14]): 10%
Population Tubulin-Different-Phenotype (%) (Fibroblast [2]; [14]): 66%
Total Cell Count (Fibroblast [2]; [14]): 193
Growth Rate (U2OS; 0 h, replicate number 2, timepoint 0 hours): 0
Growth Rate (U2OS; [3]): 0
Growth Rate (U2OS; [4]): 0
Growth Rate (U2OS; [5]): 0
Growth Rate (U2OS; [6]): 0
